Test results taken from ChEMBL document CHEMBL5500387, “Design, synthesis of combretastatin A-4 piperazine derivatives as potential antitumor agents by inhibiting tubulin polymerization and inducing autophagy in HCT116 cells” (Eur J Med Chem, 2024).
Activity calls are given as the source filed them. The calls are words filed in the database; no cut-off is given here.

What was measured:
A549 [1] = test: Induction of cell cycle arrest in human A549 cells assessed as accumulation of cells at G0/G1 phase at 0.2 uM measured after 24 hrs by PI/RNase staining based analysis (reference value: 41.91%); type: functional
A549 [2] = test: Induction of cell cycle arrest in human A549 cells assessed as accumulation of cells at S phase at 0.2 uM measured after 24 hrs by PI/RNase staining based analysis (reference value: 24.95%); type: functional
A549 [3] = test: Induction of apoptosis in human A549 cells assessed as dead cells at 0.1 uM measured after 24 hrs by Annexin V-APC/PI staining based flow cytometry analysis (reference value: 0.50%); type: functional
A549 [4] = test: Induction of apoptosis in human A549 cells assessed as late apoptotic cells at 0.3 uM measured after 24 hrs by Annexin V-APC/PI staining based flow cytometry analysis (reference value: 0.86%); type: functional
HCT-116 [5] = test: Inhibition of cell invasion in human HCT-116 cells measured after 48 hrs by crystal violet staining based fluorescent inverted microscopic analysis; type: functional; details: dose 0.1-0.3 µM
Procedure, shortened: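 Transwell inserts were coated with Matrigel (1:3 in serum-free medium). HCT116 cells (1×10^4) in serum-free medium went in the upper chamber, with complete medium as stimulus. Treated with 0.1, 0.2 or 0.3 μM or 0.1% DMSO for 48 h at 37 °C. Fixed in 4% paraformaldehyde, stained with 0.1% crystal violet, and imaged. Counts analysed by ImageJ. At least three replicates.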

A549 [6] = test: Induction of apoptosis in human A549 cells assessed as live cells at 0.2 uM measured after 24 hrs by Annexin V-APC/PI staining based flow cytometry analysis (reference value: 96.91%); type: functional
HCT-116 [7] = test: Induction of cell cycle arrest in human HCT-116 cells assessed as accumulation of cells at G2/M phase at 0.2 uM measured after 24 hrs by PI/RNase staining based flow cytometry analysis (reference value: 28.83%); type: functional
HCT-116 [8] = test: Inhibition of cell migration in human HCT-116 cells measured after 24 hrs by crystal violet staining based fluorescent inverted microscopic analysis; type: functional; details: dose 0.1-0.3 µM
Procedure, shortened: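 Uncoated Transwell inserts were seeded with HCT116 cells (1×10^4) in the upper chamber, with complete medium below. Treated 24 h at 37 °C, 5% CO2, with 0.1, 0.2 or 0.3 μM or 0.1% DMSO. Fixed with 4% paraformaldehyde, stained with 0.1% crystal violet, migrated cells imaged and counted. At least three replicates.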

HCT-116 [9] = test: Induction of cell cycle arrest in human HCT-116 cells assessed as accumulation of cells at G0/G1 phase at 0.3 uM measured after 24 hrs by PI/RNase staining based flow cytometry analysis (reference value: 32.88%); type: functional
A549 [10] = test: Induction of cell cycle arrest in human A549 cells assessed as accumulation of cells at G0/G1 phase at 0.1 uM measured after 24 hrs by PI/RNase staining based analysis (reference value: 41.91%); type: functional
HCT-116 [11] = test: Induction of autophagy in human HCT-116 cells assessed as downregulation of p62 protein level measured after 24 hrs by Western blot analysis; type: functional, cell-based; details: dose 0.1-0.3 µM
Procedure, shortened: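 HCT116 cells exposed for 24 h to 0.1, 0.2 or 0.3 μM. Lysed on ice and protein measured by BCA. […] Milk-blocked, probed with anti-LC3A/B or anti-phospho-SQSTM1/p62 (1:1000) plus β-actin, then HRP anti-rabbit and chemiluminescence. Bands normalised to control set to 1. Three independent experiments.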

A549 [12] = test: Induction of apoptosis in human A549 cells assessed as late apoptotic cells at 0.1 uM measured after 24 hrs by Annexin V-APC/PI staining based flow cytometry analysis (reference value: 0.86%); type: functional
A549 [13] = test: Induction of cell cycle arrest in human A549 cells assessed as accumulation of cells at S phase at 0.3 uM measured after 24 hrs by PI/RNase staining based analysis (reference value: 24.95%); type: functional
HCT-116 [14] = test: Induction of cell cycle arrest in human HCT-116 cells assessed as accumulation of cells at G2/M phase at 0.3 uM measured after 24 hrs by PI/RNase staining based flow cytometry analysis (reference value: 28.83%); type: functional
HCT-116 [15] = test: Induction of autophagy in human HCT-116 cells transfected with mRFP-GFP-LC3 adenovirus assessed as increase in LC3 labeling by measuring increase in number of yellow dots measured after 24 hrs by immunofluorescence staining based confocal microscopic analysis; type: functional, cell-based; details: dose 0.1-0.3 µM
Procedure, shortened: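 HCT116 cells on glass slides were infected with mRFP-GFP-LC3 adenovirus at 50% confluence and incubated 24 h. They were then treated 24 h with 0.1–0.3 μM or 0.1% DMSO. Fixed in 4% paraformaldehyde, mounted with DAPI, and yellow LC3 puncta imaged by confocal microscopy.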

A549 [16] = test: Induction of apoptosis in human A549 cells assessed as early apoptotic cells at 0.3 uM measured after 24 hrs by Annexin V-APC/PI staining based flow cytometry analysis (reference value: 1.73%); type: functional
HCT-116 [17] = test: Induction of cell cycle arrest in human HCT-116 cells assessed as accumulation of cells at S phase at 0.2 uM measured after 24 hrs by PI/RNase staining based flow cytometry analysis (reference value: 38.29%); type: functional
HCT-116 [18] = test: Antitumor activity against human HCT-116 cells xenografted in female BALB/c nude mouse assessed as tumor growth inhibition at 20 mg/kg, ip administered every 2 days for 20 days by vernier caliper relative to control; type: functional; details: HCT-116, 480 h, time 20 day, read-out: TGI
Procedure, shortened: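 HCT116 cells (5×10^7/0.2 mL/mouse) injected subcutaneously beside the right forelimb of 5-week-old female BALB/c nude mice. At 100 mm³ tumour volume, mice randomised by weight and tumour size into four groups of ten. Saline vehicle control ip. Dosing for 20 days, then euthanasia and tumour weighing. Caliper diameters used; volume = W²×L/2.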

Tubulin (Homo sapiens) = Tubulin (Homo sapiens) (UniProt P68371+Q9H4B7+P0DPH7+P68366+Q13509+Q71U36+P04350+Q3ZCM7+P07437+P68363+Q9BQE3+Q6PEY2+Q13885+Q9BVA1+Q9BUF5); test: Disruption of microtubule network in human HCT-116 cells at 0.1 to 0.3 uM measured after 48 hrs by immunofluorescent staining based analysis; type: cell-based; details: dose 0.1-0.3 µM
Procedure, shortened: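 HCT116 cells (1×10^5/well suspension) settled on glass slides overnight at 37 °C, 5% CO2. Treated 48 h with 0.1, 0.2 or 0.3 μM, or 0.1% DMSO. Fixed in 4% paraformaldehyde, permeabilised with 0.5% Triton X-100, blocked. Anti-α-tubulin (1:4000) at 4 °C overnight, then Alexa488 anti-mouse IgG 1 h. DAPI mount, confocal imaging.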

HCT-116 [19] = test: Induction of cell cycle arrest at G2/M phase in human HCT-116 cells assessed as reduction in Cyclin B1 protein expression measured after 48 hrs by Western blot analysis; type: functional, cell-based; details: dose 0.1-0.3 µM
Procedure, shortened: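 HCT116 cells given 0.1, 0.2 or 0.3 μM for 48 h, with 0.1% DMSO control. Lysates run on SDS-PAGE and blotted to PVDF. Probed with anti-Cdc2 and anti-Cyclin B1 (1:1000), β-actin as loading control, HRP secondary, and chemiluminescence. Band quantities expressed relative to control set to 1. Three independent experiments.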

A549 [20] = test: Induction of apoptosis in human A549 cells assessed as dead cells at 0.2 uM measured after 24 hrs by Annexin V-APC/PI staining based flow cytometry analysis (reference value: 0.50%); type: functional

COc1ccc(/C=C(/C(=O)N2CCN(c3ccc(C)cc3)CC2)c2cc(OC)c(OC)c(OC)c2)cc1O
Activity (A549 [1]): 77.73% | Activity (A549 [2]): 13.76% | Activity (A549 [3]): 0.83% | Activity (A549 [4]): 8.87% | inhibition (HCT-116 [5]): Dose-Dependent Effect | Activity (A549 [6]): 76.79% | Activity (HCT-116 [7]): 44.67% | inhibition (HCT-116 [8]): Dose-Dependent Effect | Activity (HCT-116 [9]): 5.43% | Activity (A549 [10]): 69.3% | Activity (HCT-116 [11]): Dose-Dependent Effect | Activity (A549 [12]): 2.78% | Activity (A549 [13]): 7.17% | Activity (HCT-116 [14]): 88.26% | Activity (HCT-116 [15]): Dose-Dependent Effect | Activity (A549 [16]): 21.09% | Activity (HCT-116 [17]): 21.17% | inhibition in vivo at 20 mg/kg (HCT-116 [18]): 1.48% | Activity (Tubulin (Homo sapiens)): Active | Activity (HCT-116 [19]): Dose-Dependent Effect | Activity (A549 [20]): 1.05%
